Source: PubChem
In the library only some 3% were active in any assay of this set; here they are far more common.
Granule exo inh: lytic granule exocytosis inhibition; inhibition, % at 10 µM; hit rate 0.66% among 360,000; TALL-104 LAMP-1 surface exposure, flow cytometry; cells stimulated with thapsigargin and PMA;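 active = inhibition above about 55%, limit read from the data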
UBC13 inh: blocks human UBC13 polyubiquitin chain formation; hit rate 0.47% among 330,000; inhibition, % at 20 µM; AID 485273; P61088; TR-FRET; in the data active = inhibition above about 45%, passing the limit was not always enough
Target sequence (P61088 whole entry, looked up): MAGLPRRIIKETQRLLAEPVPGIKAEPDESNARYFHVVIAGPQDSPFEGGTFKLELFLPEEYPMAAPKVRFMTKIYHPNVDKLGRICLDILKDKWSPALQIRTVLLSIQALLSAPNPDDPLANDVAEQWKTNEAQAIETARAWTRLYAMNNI
MPTP inh: inhibitors of mitochondrial permeability transition pore; isolated mouse mitochondria, Ca2+ swelling absorbance, 30 min; inhibition, % at 10 µM; hit rate 1.4% among 360,000; AID 602449;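 active = inhibition of 50% or more, scaled per plate between neutral and stimulator controls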;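 note: 0% = DMSO wells given calcium and 100% = 1 mM EGTA wells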
iPSC survival up: increases survival of single human iPS cells. hiPSC single-cell survival, ATPlite luminescence; 100% = ROCK inhibitor wells, 0% = DMSO. survival enhancement, % at 20 µM. hit rate 0.044% among 360,000. AID 602274; in the data active = survival enhancement above about 18%;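 note: cells exposed to compounds for 16 hours before the ATP read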
beta cell repl: MIN6 beta-cell proliferation induction; MIN6 cells proliferation, ATPlite luminescence, 48 h; cells starved in 0.2% serum; 100% = growth in 10% serum; proliferation, % at 10 µM; hit rate 0.29% among 330,000; AID 2380;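 active = compounds whose signal lies at least 3.5 SD above the mean of all wells on their plate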;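 note: 0% = DMSO-treated cells in low-serum medium and 100% = 10% serum control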
Apaf-1 inh: inhibitors of human Apaf-1 apoptosome | O14727 | reconstituted apoptosome caspase-3 activity, DEVD-Rh110 fluorescence | inhibition, % at 20 µM | hit rate 0.71% among 330,000 | AID 489030; active = inhibition of at least 40% at 20 µM;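 note: plate controls were DMSO wells for no effect and DEVD-CHO caspase inhibitor wells for full effect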
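System: reconstituted apoptosome with Apaf-1, cytochrome c, caspase-9, procaspase-3, dATP; Signal: Rh110 fluorescence intensity; Schedule: 30 min compound preincubation, 50 min activation, room temperature; Reagent: cytochrome c trigger plus (Z-DEVD)2-Rh110 caspase-3 substrate.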
Apaf-1 inh conf: Apaf-1 inhibition, single-dose confirmed | reconstituted apoptosome, caspase-3 DEVD-Rh110 fluorescence | inhibition, % at 20 µM | AID 504614 | shares compounds with Apaf-1 inh | hit rate 25% among 1,800;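 active = mean inhibition of at least 40% at 20 µM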;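 note: plate controls were DMSO wells for no effect and DEVD-CHO caspase inhibitor control wells for full effect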
Rh110 quench: counter-screen for Apaf-1 inhibitors: fluorescence interference. 1,800 tested, under 10 active. shares compounds with Apaf-1 inh. Rh110 fluorescence interference, quenched caspase reaction. AID 504615. activation (fluorescence interference), % at 20 µM;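 active = signal rise of 40% or more at 20 µM, treated as a fluorescence artifact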
Apaf1 inh interf: Apaf-1 inhibitor counter-screen fluorescence artifact. shares compounds with Apaf-1 inh. fluorescence interference counterscreen, Apaf-1 assay format. IC50, µM. 460 tested, under 10 active; call rule not given here
MPTP counter: membrane potential counter-screen of mitochondrial pore inhibitors. hit rate 78% among 5,000. isolated mitochondria, Rhodamine 123 fluorescence. inhibition, % at 10 µM. shares compounds with MPTP inh; in the data active = inhibition above about 22%;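 note: 0% = DMSO vehicle and 100% = positive control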
MPTP abs DR: dose response confirmation of mitochondrial permeability transition pore inhibitors | shares compounds with MPTP inh | isolated mitochondria swelling, absorbance | IC50, µM | hit rate 58% among 780; in the data active = IC50 below about 20 µM
MPTP counter DR: active in counter-screen for permeability transition pore inhibitors; IC50, µM; isolated mitochondria counterscreen, fluorescence read-out; hit rate 49% among 780; shares compounds with MPTP inh; in the data active = IC50 below about 80 µM
Granule exo CP1: lytic granule exocytosis inhibition. shares compounds with Granule exo inh. TALL-104 cells, LAMP-1 externalization, flow cytometry; stimulated with PMA plus thapsigargin. inhibition, % at 10 µM. hit rate 11% among 1,500. AID 651954; in the data active = inhibition above about 60%;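 note: 0% = stimulated vehicle wells and 100% = unstimulated wells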
The depositor's hits bear a star; i = inactive; ? = inconclusive; nt = no result shown; ! = not confirmed by another sample.

SMILES	Granule exo inh	UBC13 inh	MPTP inh	iPSC survival up	beta cell repl	Apaf-1 inh	Apaf-1 inh conf	Rh110 quench	MPTP counter	others
O=C(c1cccc(S(=O)(=O)NCc2ccccc2)c1)N1CCN(c2cccc(C(F)(F)F)c2)CC1	5	19	-1	0	-6	44*	40	2	nt
CN(CC(=O)Nc1ccccc1C(F)(F)F)C(=O)C1=COCCO1	-2	-1	-2	2	0	-9	nt	nt	nt
CCCCC[n+]1ccn(C2=C([O-])c3ccccc3C(=O)/C2=N\S(=O)(=O)c2ccc(Cl)cc2)c1	16	-60	4	-1	-4	70*	54*	9	nt	Apaf1 inh interf=>100
COCCCC/C(=N\OCCN)c1ccc(C(F)(F)F)cc1	1	-2	82*!	0	-4	99*!	3	-3	-19	MPTP abs DR=13*;MPTP counter DR=>80
CN(Cc1ccccc1)CC(O)COc1ccc(CNCc2cccnc2)cc1 (configuration not stated)	2	-7	1	0	-3	-10	nt	nt	nt
COC(=O)NC(NC(=S)Nc1cccc(C)c1)C(Cl)(Cl)Cl (configuration not stated)	-4	5	1	1	-3	0	nt	nt	nt
CC1(C)CC(=O)C2=C(C1)NC1=C(C(=O)c3ccccc31)C2c1ccccc1 (configuration not stated)	21	?	34	0	0	3	nt	nt	nt
O=C1C(=O)c2ccc(-c3ccccc3)cc2-c2ccccc21	74*	-50	13	-6	-6	98*	100*	8	nt	Apaf1 inh interf=>100;Granule exo CP1=0
CCCc1nc2ccc(C)cn2c1Cc1ccccc1C(F)(F)F	-3	nt	-4	0	nt	nt	nt	nt	nt
CCOC(=O)N1CCN(S(=O)(=O)c2ccc(C(=O)N(CCCN(C)C)c3nc4ccc(CC)cc4s3)cc2)CC1	62*	16	0	-1	-7	55*	7	3	nt	Granule exo CP1=-3
COc1cccc(CN(C)C(=O)c2cc(COc3ccc4ncccc4c3)on2)c1	0	27	97*	0	-7	6	nt	nt	97*
CCOC(=O)C1(C)CCN1C(=O)c1cc(-c2ccc(Cl)cc2)oc1C (configuration not stated)	25	nt	1	0	nt	nt	nt	nt	nt
COCCCNC(=O)Cc1c(C)c2c(cc(C)c3c(C(C)(C)C)coc32)oc1=O	16	17	-1	-1	-5	24	nt	nt	nt
COC(=O)c1ccc2c(=O)n(CCCCCC(=O)N3CCN(c4ccccc4)CC3)c(=O)[nH]c2c1	1	0	64*	4	-4	47*	12	4	46*
Nc1c(C(=O)NCC2CCCO2)c2nc3ccccc3nc2n1-c1ccccc1 (configuration not stated)	-11	-9	0	2	-1	60*	27	9	nt
Cn1ccnc1C(O)c1ccccc1 (configuration not stated)	4	4	-1	-2	-1	-4	nt	nt	nt
O=C(NCCOc1ccc(F)cc1)C1CCC(=O)N(Cc2ccc(Cl)cc2)C1 (configuration not stated)	5	nt	0	2	nt	nt	nt	nt	nt
C=CCn1c(SCC(=O)Nc2sccc2C(N)=O)nc2sc(CC)cc2c1=O	-3	4	8	-2	-2	42*	36	7	nt
CCC(C)Sc1cc(C(F)(F)F)c(C(=O)Nc2ccc(Cl)cc2)cn1 (configuration not stated)	6	5	75*	-1	-4	1	nt	nt	87*
Cc1cc(C)c(S(=O)(=O)/N=C2\C=C(NS(=O)(=O)c3ccccc3)C(=O)c3ccccc32)c(C)c1	25	-107	87*	0	-4	64*	48*	-1	35*	Apaf1 inh interf=>100
CC(=O)c1c(C)[nH]c(C(=O)OCc2ccccc2)c1C	1	-16	7	-1	-1	-2	nt	nt	nt
Cc1ccc2nc(N(CCCN(C)C)C(=O)CS(=O)(=O)c3ccccc3)sc2c1	6	5	47	0	1	7	nt	nt	nt
C=CCNC(=O)CSc1nnc(-c2cccc(S(=O)(=O)N3CCOCC3)c2)o1	-3	nt	0	4	nt	nt	nt	nt	nt
CCCCn1c(NC(=O)c2ccc(Br)o2)c(S(=O)(=O)c2ccccc2)c2nc3ccccc3nc21	6	-47	78*	0	-6	71*	31	-2	78*
N#Cc1ccsc1NC(=O)c1ccc(Cl)c([N+](=O)[O-])c1	3	-16	82*	0	-7	48*	6	-3	71*
SMILES	Granule exo inh	UBC13 inh	MPTP inh	iPSC survival up	beta cell repl	Apaf-1 inh	Apaf-1 inh conf	Rh110 quench	MPTP counter	others
CC1(C)OC2OC(C3COC(=O)O3)C(OC(=O)c3ccccc3)C2O1 (configuration not stated)	2	nt	0	2	nt	nt	nt	nt	nt
CCOC(=O)c1cnn(-c2cc(C(C)(C)C)nc3c(-c4ccccc4)c(C)nn23)c1N	-2	-1	2	8	-6	-9	nt	nt	nt
Cn1c(C(=O)N2CCN(c3ccc(Cl)cc3)CC2)cc2c(=O)[nH]c3ccccc3c21	3	9	1	4	-1	23	nt	nt	nt
CC1(C)OC(C)(C)/C(=C/Nc2ccc(O)cc2)C1=O	4	-6	0	0	-3	48*	14	-3	nt
CN(C)CCCN(C(=O)CCc1ccccc1)c1nc2ccc(Cl)cc2s1	72*	36	93*	-4	-5	44*	12	10	-17	Granule exo CP1=51
CCn1c(CNC(=O)C2CCCCC2)cc2cc(C)ccc21	-3	-8	1	0	-2	9	nt	nt	nt
COCCCNC(=O)CC1C[C@H](C(=O)N2CCOCC2)[C@@]2(CCC3CCCC3)c3[nH]c4ccc(OC)cc4c3CCN2C1=O (some centres not stated)	-2	nt	0	-2	nt	9	nt	nt	nt
Cc1[nH]n(-c2ccccc2)c(=O)c1C(=O)c1ccc([N+](=O)[O-])cc1	-1	-7	0	0	-2	15	nt	nt	nt
CN1CCN(c2ccc(NC(=O)c3ccc(-c4ccc(Cl)cc4)o3)cc2)CC1	73*	20	-1	6	-7	65*	34	20	nt	Granule exo CP1=91*
S=C(Nc1ccc(Cl)cc1)Nc1cccc2cnccc12	2	-68	102*	-1	0	83*	17	-1	93*
